Compounds with a hit are over-represented: about 1.5% of the library has one in this group of screens.
CXCR6 inh – inhibitors of human CXCR6 receptor | CHO-K1 PathHunter CXCR6 beta-arrestin, luminescence | O00574 | actives 0.36% (n = 360,000) | inhibition, % at 20 µM; in the data active = inhibition above about 34%, passing the limit was not always enough;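 also: antagonist mode with CXCL16 agonist at 10 nM final; 0% = 10 nM CXCL16 with DMSO and 100% = unstimulated wells without agonist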
Target sequence (O00574 whole entry, looked up): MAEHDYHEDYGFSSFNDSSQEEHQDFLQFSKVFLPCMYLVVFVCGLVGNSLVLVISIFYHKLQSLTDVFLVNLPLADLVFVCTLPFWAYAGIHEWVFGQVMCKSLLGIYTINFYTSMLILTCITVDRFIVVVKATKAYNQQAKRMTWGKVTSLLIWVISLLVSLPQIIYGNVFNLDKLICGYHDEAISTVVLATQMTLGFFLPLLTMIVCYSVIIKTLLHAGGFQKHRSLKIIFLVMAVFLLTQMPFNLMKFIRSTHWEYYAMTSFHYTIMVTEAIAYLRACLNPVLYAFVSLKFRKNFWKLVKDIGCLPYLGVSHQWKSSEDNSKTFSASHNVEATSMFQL
EBI2 block – antagonists of human EBI2 receptor. P32249. EBI2 beta-arrestin recruitment, luminescence, 7a,25-OHC stimulated. inhibition, % at 5 µM. actives 0.81% (n = 360,000); in the data active = inhibition above about 38%;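 also: enzyme fragment complementation signal reports receptor beta-arrestin coupling in cells; 0% = agonist plus DMSO wells and 100% = wells without agonist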
APJ agonist – APJ receptor agonism. P35414. activation, % at 20 µM. CHO-K1 APJ PathHunter beta-arrestin, luminescence; 0% DMSO wells, 100% apelin. actives 0.11% (n = 330,000);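 active = activation more than six SD over the plate average, tested at 20 µM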;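 also: 0% = DMSO alone and 100% = apelin-13 at 10 nM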
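Incubation: overnight seeding, 90 min compound at 25 °C, 1 h detection; test system: PathHunter CHO-K1 APJ (AGTRL-1) beta-arrestin reporter cells; amount: 1000 cells/well; doses: one dose, 20 µM compound, 1% DMSO; measured by: beta-gal luminescence; measure: agonist-driven arrestin binding to APJ; benchmarks: negative DMSO alone, positive Apelin-13 at 10 nM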
CCR6 antag – blocks CCL20-driven beta-arrestin recruitment at human CCR6; P51684; CHO-K1 CCR6 PathHunter beta-arrestin, luminescence, CCL20-stimulated; inhibition, % at 20 µM; actives 0.49% (n = 340,000); AID 493098;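 active = compounds whose inhibition of the agonist-driven luminescence signal at 20 µM reaches about 50%, limit read from the data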;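 also: cells stimulated with CCL20 at 14 nM final; plate controls were DMSO with CCL20 for no effect and DMSO without agonist for full effect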
APJ antagonist – blocks the human apelin receptor APJ. CHO-K1 APJ beta-arrestin complementation, luminescence. inhibition, % at 20 µM. actives 0.32% (n = 330,000). AID 2521;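 active = inhibition above about 40% at 20 µM, limit read from the data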;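 also: cells challenged with 10 nM apelin-13 agonist together with compound; plate controls were apelin-13 plus DMSO wells for no effect and DMSO wells lacking apelin-13 for full effect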
EBI2 antag conf – confirmation of human EBI2 receptor antagonists. actives 29% (n = 2,400). inhibition, % at 5 µM. EBI2 beta-arrestin luminescence, 7a,25-OHC antagonism. shares compounds with EBI2 block;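 active = inhibition of at least 50%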
EBI2 agonist – EBI2 agonism counter-screen; 2,400 tested, under 10 active; activation, % at 5 µM; AID 652000; EBI2-expressing cells, agonist mode, luminescence, 60 min; 0% vehicle, 100% 7α,25-dihydroxycholesterol control; shares compounds with EBI2 block;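 active = activation of at least 50%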
bGal counter – beta-galactosidase inhibition counter-screen; shares compounds with EBI2 block; purified beta-galactosidase, luminescent Galacton Star, 15 min; inhibition, % at 5 µM; actives 1% (n = 2,400); AID 652176;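 active = replicate-average signal at least 3 plate SD below neutral wells, shown as high inhibition, flagging enzyme-inhibiting false positives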;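 also: 0% = DMSO wells with enzyme and 100% = wells lacking enzyme; higher means stronger loss of beta-gal luminescence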
Numbers without * were called inactive; · = no result given.

SMILES	CXCR6 inh	EBI2 block	APJ agonist	CCR6 antag	APJ antagonist	EBI2 antag conf	EBI2 agonist	bGal counter
N#Cc1ccc(C(=O)N2CCCCC2c2cc(C(=O)Nc3ccc4c(c3)OCO4)no2)cc1 (stereo not given)	-1	4	·	·	·	·	·	·
COC(=O)C(=Cc1ccc(OCc2ccc([N+](=O)[O-])cc2)c(OC)c1)C(=O)OC	22	57*	-5	40	9	67*	1	3
OC[C@@H]1CN(Cc2cccs2)C[C@H](n2cnc3c(NCc4ccncc4)ncnc32)O1	4	4	·	·	·	·	·	·
COc1ccc(-c2coc3c(C(=O)NCc4ccc(OC)c(OC)c4)cccc23)c(C)c1	5	0	·	·	·	·	·	·
CCOC(=O)[C@]12CCCC=C1N(Cc1ccco1)C(=O)[C@H](CC(=O)NCC13CC4CC(CC(C4)C1)C3)C2	10	6	·	·	·	·	·	·
COc1ccc(/C=C/C(=O)N2CCN(S(=O)(=O)c3ccccc3)CC2)cc1OC	-5	46*	-3	0	-15	20	1	4
O=C(NCC(=O)N1CCN(c2ncccn2)CC1)c1ccccc1OC(F)F	-1	1	-2	-3	-11	·	·	·
Cc1ccc(CNC(=O)C2CCC(CNc3c(N4CCC(C)CC4)c(=O)c3=O)CC2)cc1 (stereo not given)	5	84*	-2	9	-2	57*	1	12
COC(=O)[C@]12CCCCC=C1N(CCC1=CCCCC1)C(=O)[C@H](CC(=O)N1CCN(C(=O)c3ccco3)CC1)C2	2	0	·	·	·	·	·	·
COC(=O)c1cc(=O)n(Cc2cccs2)c(=Nc2ccc(F)cc2)s1	10	30	0	30	19	·	·	·
CC1CCN(C(=O)c2ccc3ccccc3c2)CC1	0	46*	3	27	5	48	0	-1
COc1cc2c(cc1OC)C(c1ccc(Cl)cc1)=NCC2	7	6	0	17	-19	·	·	·
COc1ccc(CNC(=O)C2CCN(S(=O)(=O)c3ccc4c(c3)N(C(C)=O)CCO4)CC2)cc1	-8	73*	-1	9	28	46	1	3
COc1cccc(CNc2nc3cc(-c4ccccc4CO)sc3c(=O)n2C)c1	2	8	·	·	·	·	·	·
C[C@H]1CN([C@@H](C)CO)C(=O)c2cccc(NS(=O)(=O)c3ccc(F)cc3)c2O[C@H]1CN(C)Cc1ccc(Cl)c(Cl)c1	8	11	-1	6	8	·	·	·
COc1ccc(N(CC(=O)NCCSc2ccccc2)S(C)(=O)=O)cc1	3	63*	-2	4	11	40	0	-12
O=C(c1ccc(Br)cc1)N1CCC(C(=O)N2CCN(c3ccccc3)CC2)CC1	-8	79*	-2	25	10	39	0	-11
CCc1ccc(-c2n[nH]nc2C2=CC(=O)C[C@H](c3ccc(F)cc3)C2)cc1	-1	54*	·	·	·	14	-2	-7
COCc1cc(C)nc(OCC(=O)N/N=C/c2ccc(O)cc2)c1C#N	7	63*	-2	8	1	41	2	6
O=C(NC(c1ccccc1)c1ccc2ccccc2n1)C1CCN(Cc2ccc(Oc3ccccc3)cc2)CC1 (stereo not given)	6	15	·	·	·	·	·	·
CCCNC(=O)C1(C)CCN(C(=O)COCc2ccccc2)C1 (stereo not given)	-5	-11	·	·	·	·	·	·
CC(=O)Nc1cncc(-c2cccc(S(C)(=O)=O)c2)n1	-1	-7	·	·	·	·	·	·
O=C(NC(c1ccc(F)cc1)c1ccc2ccccc2n1)C1CCN(Cc2cccc(C(F)(F)F)c2)CC1 (stereo not given)	24	36	·	·	·	·	·	·
Cc1cc(OCCCN2CCC(C(O)(c3ccccc3)c3ccccc3)CC2)ccc1Br	-12	4	·	·	·	·	·	·
Cc1ccc(C)c(CN2CCC(CNC(=O)Nc3ccc(Br)cc3F)CC2)c1	-3	52*	-2	13	-15	11	1	1
SMILES	CXCR6 inh	EBI2 block	APJ agonist	CCR6 antag	APJ antagonist	EBI2 antag conf	EBI2 agonist	bGal counter
CCOCc1nc(N)nc(N)c1-c1cccc(Cl)c1	3	2	·	·	·	·	·	·
CCOC(=O)C1=CCC(c2ccccc2C)N(S(=O)(=O)c2ccc(C)cc2)C1 (stereo not given)	0	10	·	·	·	·	·	·
COc1cccc(-c2cc(C(=O)N3CCN(Cc4ccc5c(c4)OCO5)CC3)on2)c1	-2	70*	-5	3	-45	54*	0	-11
Clc1ccc(-c2nnnn2-c2ccc(Cl)cc2)cc1	-8	7	-5	17	19	·	·	·
Cc1ccc(S(=O)(=O)N2CCN(C(=O)/C=C/c3ccccc3)CC2)cc1C	0	89*	0	7	20	76*	-1	-8
O=c1ccn(Cc2ccccc2)c(SCc2ccccc2)n1	7	4	·	6	·	·	·	·
Cc1cc2oc(C(=O)N3CCN(CCc4ccccn4)CC3)c(C)c2cc1C	-7	50*	9	3	4	32	1	2
COc1ccc2cc(C(=O)N3CCN(C)CC3)[nH]c2c1	-2	-12	-1	13	-2	·	·	·
COc1ccc(OCCN2CCN(S(=O)(=O)c3ccccc3C(F)(F)F)CC2)cc1	-11	60*	-1	14	-1	50*	1	-4
CCN(c1ccccc1)S(=O)(=O)c1cc(C(=O)Nc2cccc(Cl)c2)ccc1F	-4	24	-3	17	-7	·	·	·
COc1ccc(/C=C/c2ccc3c(Br)ccc(O)c3n2)cc1	9	2	-1	22	-1	·	·	·
Cc1ccc(CON=C2CCN(c3ncc(C(F)(F)F)cc3Cl)CC2)cc1	1	43*	0	-18	12	4	0	-12
CC(C)CNc1ncnc2c1ncn2[C@H]1CN(CCc2ccccc2)C[C@@H](CO)O1	-10	-6	·	·	·	·	·	·
O=c1[nH]c(CN2CCN(c3ncccn3)CC2)nc2c(Br)cc(Br)cc12	5	3	-5	7	-3	·	·	·
CC(C)Oc1cc(F)ccc1-c1cc(C(=O)Nc2cccc(C(F)(F)F)c2)[nH]n1	-18	42*	·	·	·	38	1	11
Cc1ccc(-n2c(Cc3cccn3C)nnc2SCC(=O)NCc2ccc3c(c2)OCO3)cc1	9	45*	-3	-6	-2	37	1	-4
O=C1C=C(c2ccc3c(c2)OCO3)C[C@@H](c2ccc(F)cc2)C1	0	12	-3	16	3	·	·	·
Cc1ccc(NC2=CC(=O)CC(c3ccccc3)C2)cc1 (stereo not given)	-6	55*	0	6	2	42	2	5

Assay outcomes: PubChem BioAssay, Sanford-Burnham Center for Chemical Genomics
